Data taken from paper PMC9217999 (Targeted Oncology, 2022).
Entries after “also recorded” stand apart in the source; their conditions may differ.

Experiment: Safety and tolerability in iMATRIX-cobi Phase I/II study
Type: in vivo, human
Procedure, shortened: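 Patients aged 6 months to <30 years with relapsed/refractory solid tumors with MAPK pathway involvement. Oral test compound (20-mg tablet or suspension, with/without food) on Days 1–21 of 28-day cycles. Cumulative weekly weight-based dose rounded to 20 mg, capped at 60 mg/day. Rolling 6 escalation in cohorts of 3–6. Eye exams including OCT at baseline, cycle 1 Days 8/15, and each later cycle Day 1. All dosed patients evaluated.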

[1] = Dose escalation tablet (n = 18)

O=C(c1ccc(F)c(F)c1Nc1ccc(I)cc1F)N1CC(O)([C@@H]2CCCCN2)C1 [cobimetinib]
Treatment-related AE: Encephalopathy, G3 [1]: 1 (6) n (%) | Treatment-related AE: Encephalopathy, G4 [1]: 0 n (%) | Treatment-related AE: Erythema, G1 [1]: 2 (11) n (%) | Treatment-related AE: Erythema, G2 [1]: 0 n (%) | Treatment-related AE: Erythema, G3 [1]: 0 n (%) | Treatment-related AE: Erythema, G4 [1]: 0 n (%) | Treatment-related AE: Fatigue, G1 [1]: 2 (11) n (%) | Treatment-related AE: Fatigue, G2 [1]: 0 n (%) | Treatment-related AE: Fatigue, G3 [1]: 0 n (%) | Treatment-related AE: Fatigue, G4 [1]: 0 n (%) | Treatment-related AE: Headache, G1 [1]: 1 (6) n (%) | Treatment-related AE: Headache, G2 [1]: 0 n (%) | Treatment-related AE: Headache, G3 [1]: 1 (6) n (%) | Treatment-related AE: Headache, G4 [1]: 0 n (%) | Treatment-related AE: Nausea, G1 [1]: 3 (17) n (%) | Treatment-related AE: Nausea, G2 [1]: 0 n (%) | Treatment-related AE: Nausea, G3 [1]: 0 n (%) | Treatment-related AE: Nausea, G4 [1]: 0 n (%) | Treatment-related AE: Paronychia, G1 [1]: 0 n (%) | Treatment-related AE: Paronychia, G2 [1]: 0 n (%) | Treatment-related AE: Paronychia, G3 [1]: 0 n (%) | Treatment-related AE: Paronychia, G4 [1]: 0 n (%) | Treatment-related AE: Rash, G1 [1]: 3 (17) n (%) | Treatment-related AE: Rash, G2 [1]: 0 n (%) | Treatment-related AE: Rash, G3 [1]: 0 n (%) | Treatment-related AE: Rash, G4 [1]: 0 n (%) | Treatment-related AE: Transaminases increased, G1 [1]: 0 n (%) | Treatment-related AE: Transaminases increased, G2 [1]: 0 n (%) | Treatment-related AE: Transaminases increased, G3 [1]: 0 n (%) | Treatment-related AE: Transaminases increased, G4 [1]: 0 n (%) | Treatment-related AE: Vomiting, G1 [1]: 1 (6) n (%) | Treatment-related AE: Vomiting, G2 [1]: 2 (11) n (%) | Treatment-related AE: Vomiting, G3 [1]: 0 n (%) | Treatment-related AE: Vomiting, G4 [1]: 0 n (%) | Treatment-related AE: Weight increased, G1 [1]: 0 n (%) | Treatment-related AE: Weight increased, G2 [1]: 0 n (%) | Treatment-related AE: Weight increased, G3 [1]: 1 (6) n (%) | Treatment-related AE: Weight increased, G4 [1]: 0 n (%) | Any treatment-related AE, G1 (Dose expansion (n = 12)): 3 (25) n (%) | Any treatment-related AE, G2 (Dose expansion (n = 12)): 3 (25) n (%) | Any treatment-related AE, G3 (Dose expansion (n = 12)): 3 (25) n (%) | Any treatment-related AE, G4 (Dose expansion (n = 12)): 2 (17) n (%) | Treatment-related AE: ALT increased, G1 (Dose expansion (n = 12)): 1 (8) n (%) | Treatment-related AE: ALT increased, G2 (Dose expansion (n = 12)): 0 n (%) | Treatment-related AE: ALT increased, G3 (Dose expansion (n = 12)): 0 n (%) | Treatment-related AE: ALT increased, G4 (Dose expansion (n = 12)): 0 n (%) | Treatment-related AE: AST increased, G1 (Dose expansion (n = 12)): 1 (8) n (%) | Treatment-related AE: AST increased, G2 (Dose expansion (n = 12)): 0 n (%) | Treatment-related AE: AST increased, G3 (Dose expansion (n = 12)): 1 (8) n (%) | Treatment-related AE: AST increased, G4 (Dose expansion (n = 12)): 0 n (%) | Treatment-related AE: Abdominal pain, G1 (Dose expansion (n = 12)): 3 (25) n (%) | Treatment-related AE: Abdominal pain, G2 (Dose expansion (n = 12)): 0 n (%) | Treatment-related AE: Abdominal pain, G3 (Dose expansion (n = 12)): 0 n (%) | Treatment-related AE: Abdominal pain, G4 (Dose expansion (n = 12)): 0 n (%) | Treatment-related AE: Anemia, G1 (Dose expansion (n = 12)): 1 (8) n (%) | Treatment-related AE: Anemia, G2 (Dose expansion (n = 12)): 0 n (%) | Treatment-related AE: Anemia, G3 (Dose expansion (n = 12)): 1 (8) n (%) | Treatment-related AE: Anemia, G4 (Dose expansion (n = 12)): 0 n (%) | Treatment-related AE: Asthenia, G1 (Dose expansion (n = 12)): 0 n (%) | Treatment-related AE: Asthenia, G2 (Dose expansion (n = 12)): 0 n (%) | Treatment-related AE: Asthenia, G3 (Dose expansion (n = 12)): 1 (8) n (%) | Treatment-related AE: Asthenia, G4 (Dose expansion (n = 12)): 0 n (%) | Treatment-related AE: Blood CPK increased, G1 (Dose expansion (n = 12)): 0 n (%) | Treatment-related AE: Blood CPK increased, G2 (Dose expansion (n = 12)): 0 n (%) | Treatment-related AE: Blood CPK increased, G3 (Dose expansion (n = 12)): 1 (8) n (%) | Treatment-related AE: Blood CPK increased, G4 (Dose expansion (n = 12)): 1 (8) n (%) | Treatment-related AE: Chorioretinopathy, G1 (Dose expansion (n = 12)): 0 n (%) | Treatment-related AE: Chorioretinopathy, G2 (Dose expansion (n = 12)): 0 n (%) | Treatment-related AE: Chorioretinopathy, G3 (Dose expansion (n = 12)): 0 n (%) | Treatment-related AE: Chorioretinopathy, G4 (Dose expansion (n = 12)): 0 n (%) | Treatment-related AE: Constipation, G1 (Dose expansion (n = 12)): 0 n (%) | Treatment-related AE: Constipation, G2 (Dose expansion (n = 12)): 0 n (%) | Treatment-related AE: Constipation, G3 (Dose expansion (n = 12)): 0 n (%) | Treatment-related AE: Constipation, G4 (Dose expansion (n = 12)): 0 n (%) | Treatment-related AE: Decreased appetite, G1 (Dose expansion (n = 12)): 1 (8) n (%) | Treatment-related AE: Decreased appetite, G2 (Dose expansion (n = 12)): 0 n (%) | Treatment-related AE: Decreased appetite, G3 (Dose expansion (n = 12)): 0 n (%) | Treatment-related AE: Decreased appetite, G4 (Dose expansion (n = 12)): 0 n (%) | Treatment-related AE: Dermatitis acneiform, G1 (Dose expansion (n = 12)): 1 (8) n (%) | Treatment-related AE: Dermatitis acneiform, G2 (Dose expansion (n = 12)): 0 n (%) | Treatment-related AE: Dermatitis acneiform, G3 (Dose expansion (n = 12)): 0 n (%) | Treatment-related AE: Dermatitis acneiform, G4 (Dose expansion (n = 12)): 0 n (%) | Treatment-related AE: Diarrhea, G1 (Dose expansion (n = 12)): 4 (33) n (%) | Treatment-related AE: Diarrhea, G2 (Dose expansion (n = 12)): 0 n (%) | Treatment-related AE: Diarrhea, G3 (Dose expansion (n = 12)): 0 n (%) | Treatment-related AE: Diarrhea, G4 (Dose expansion (n = 12)): 0 n (%) | Treatment-related AE: Dry skin, G1 (Dose expansion (n = 12)): 1 (8) n (%) | Treatment-related AE: Dry skin, G2 (Dose expansion (n = 12)): 0 n (%) | Treatment-related AE: Dry skin, G3 (Dose expansion (n = 12)): 0 n (%) | Treatment-related AE: Dry skin, G4 (Dose expansion (n = 12)): 0 n (%) | Treatment-related AE: Encephalopathy, G1 (Dose expansion (n = 12)): 0 n (%) | Treatment-related AE: Encephalopathy, G2 (Dose expansion (n = 12)): 0 n (%) | Treatment-related AE: Encephalopathy, G3 (Dose expansion (n = 12)): 0 n (%) | Treatment-related AE: Encephalopathy, G4 (Dose expansion (n = 12)): 1 (8) n (%) | Treatment-related AE: Erythema, G1 (Dose expansion (n = 12)): 0 n (%) | Treatment-related AE: Erythema, G2 (Dose expansion (n = 12)): 0 n (%) | Treatment-related AE: Erythema, G3 (Dose expansion (n = 12)): 0 n (%) | Treatment-related AE: Erythema, G4 (Dose expansion (n = 12)): 0 n (%) | Treatment-related AE: Fatigue, G1 (Dose expansion (n = 12)): 2 (17) n (%) | Treatment-related AE: Fatigue, G2 (Dose expansion (n = 12)): 0 n (%) | Treatment-related AE: Fatigue, G3 (Dose expansion (n = 12)): 0 n (%) | Treatment-related AE: Fatigue, G4 (Dose expansion (n = 12)): 0 n (%) | Treatment-related AE: Headache, G1 (Dose expansion (n = 12)): 1 (8) n (%) | Treatment-related AE: Headache, G2 (Dose expansion (n = 12)): 0 n (%) | Treatment-related AE: Headache, G3 (Dose expansion (n = 12)): 0 n (%) | Treatment-related AE: Headache, G4 (Dose expansion (n = 12)): 0 n (%) | Treatment-related AE: Nausea, G1 (Dose expansion (n = 12)): 1 (8) n (%) | Treatment-related AE: Nausea, G2 (Dose expansion (n = 12)): 0 n (%) | Treatment-related AE: Nausea, G3 (Dose expansion (n = 12)): 0 n (%) | Treatment-related AE: Nausea, G4 (Dose expansion (n = 12)): 0 n (%) | Treatment-related AE: Paronychia, G1 (Dose expansion (n = 12)): 0 n (%) | Treatment-related AE: Paronychia, G2 (Dose expansion (n = 12)): 0 n (%) | Treatment-related AE: Paronychia, G3 (Dose expansion (n = 12)): 0 n (%) | Treatment-related AE: Paronychia, G4 (Dose expansion (n = 12)): 0 n (%) | Treatment-related AE: Rash, G1 (Dose expansion (n = 12)): 0 n (%) | Treatment-related AE: Rash, G2 (Dose expansion (n = 12)): 1 (8) n (%) | Treatment-related AE: Rash, G3 (Dose expansion (n = 12)): 0 n (%) | Treatment-related AE: Rash, G4 (Dose expansion (n = 12)): 0 n (%) | Treatment-related AE: Transaminases increased, G1 (Dose expansion (n = 12)): 0 n (%) | Treatment-related AE: Transaminases increased, G2 (Dose expansion (n = 12)): 0 n (%) | Treatment-related AE: Transaminases increased, G3 (Dose expansion (n = 12)): 0 n (%) | Treatment-related AE: Transaminases increased, G4 (Dose expansion (n = 12)): 0 n (%) | Treatment-related AE: Vomiting, G1 (Dose expansion (n = 12)): 4 (33) n (%) | Treatment-related AE: Vomiting, G2 (Dose expansion (n = 12)): 0 n (%) | Treatment-related AE: Vomiting, G3 (Dose expansion (n = 12)): 0 n (%) | Treatment-related AE: Vomiting, G4 (Dose expansion (n = 12)): 0 n (%) | Treatment-related AE: Weight increased, G1 (Dose expansion (n = 12)): 0 n (%) | Treatment-related AE: Weight increased, G2 (Dose expansion (n = 12)): 0 n (%) | Treatment-related AE: Weight increased, G3 (Dose expansion (n = 12)): 1 (8) n (%) | Treatment-related AE: Weight increased, G4 (Dose expansion (n = 12)): 0 n (%) | AESI aspartate aminotransferase increased (dose escalation suspension): 12% | AESI epistaxis (dose escalation suspension): 12% | AESI aspartate aminotransferase increased (dose escalation tablet): 6% | AESI epistaxis (dose escalation tablet): 17% | Deaths on study (eleven deaths, all due to PD): 20% | AESI aspartate aminotransferase increased (expansion): 17% | AESI creatine phosphokinase increased (expansion): 17% | Adverse events of special interest (AESI) (expansion): 50% | TRAEs leading to cobimetinib withdrawal (expansion): 8% | TRAEs leading to cobimetinib withdrawal (overall, six patients): 11% | Patients with DLTs (six patients, dose escalation, cycle 1): 11% | Adverse events of special interest (AESI) (suspension dose escalation): 50% | TRAEs leading to cobimetinib withdrawal (suspension dose escalation): 15% | TRAEs leading to cobimetinib withdrawal (events) (suspension dose escalation, 1.0 mg/kg): grade 2 epitheliopathy/keratitis | TRAEs leading to cobimetinib withdrawal (events) (suspension dose escalation, 1.33 mg/kg): grade 4 chorioretinopathy; also recorded: grade 2 ECG QT prolonged; also recorded: grade 1 serous retinal detachment | Pediatric recommended Phase II dose (RP2D), suspension (suspension, Days 1–21 of 28-day cycle): 1.0 mg/kg | TRAEs leading to cobimetinib withdrawal (tablet dose escalation): 6% | TRAEs leading to cobimetinib withdrawal (events) (tablet dose escalation, 1.0 mg/kg): grade 2 retinal detachment | Pediatric recommended Phase II dose (RP2D), tablet (tablet, Days 1–21 of 28-day cycle): 0.8 mg/kg
